Experimental data as given in ChEMBL document CHEMBL1125445, “Bis(maltolato)oxovanadium(IV) is a potent insulin mimic” (J Med Chem, 1992).

What was measured:
Type in all cases: functional, organism-based
Rattus norvegicus [1] = species on record: Rattus norvegicus; assay: Decrease in fluid (mL/rat/day)-intake in male Wistar rats diabetic treated (DT) group (number of rats = 12) which received compound dissolved in tap water
Summary of the method: (§1)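 Male Wistar rats; diabetes induced by a single tail-vein injection of streptozocin, 60 mg/kg in 0.9% NaCl, and non-diabetic rats got saline. Treated groups drank the compound in tap water (1.58 mM), and untreated groups drank tap water. Food and fluid intake per 24 h per cage was divided by rats per cage. Values at week 4, mean ± SEM, ANOVA/Newman-Keuls.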

Rattus norvegicus [2] = species on record: Rattus norvegicus; assay: Decrease food (g/rat/day) intake in male Wistar rats diabetic treated (DT) group (number of rats = 12) which received compound dissolved in tap water; summary of the method: as §1
Rattus norvegicus [3] = species on record: Rattus norvegicus; assay: Decrease weight(g) in male Wistar rats diabetic treated (DT) group (number of rats = 12) which received compound dissolved in tap water
Summary of the method: (§2)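 Male Wistar rats housed 2–3 per cage on a 12 h light/dark cycle with free food and water. Diabetes was induced by i.v. streptozocin, 60 mg/kg in 0.9% NaCl, and controls got saline. Treated groups drank the compound at 1.58 mM in tap water. Body weight was recorded daily and reported at week 4 as mean ± SEM, with ANOVA/Newman-Keuls.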

Rattus norvegicus [4] = assay: Decrease in plasma cholesterol (mM)in male Wistar rats diabetic (D) group (number of rats = 11) where the diabetic state was induced by intravenous administration of streptozocin (STZ) at 60 mg/kg; set-up: dose 60 mg/kg
Summary of the method: (§3)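 Wistar males, with STZ diabetes from 60 mg/kg i.v. in saline or saline-injected controls. Treated groups got the compound ad libitum in drinking water (1.58 mM) and untreated groups got tap water. Plasma was taken after 4 weeks by centrifuging blood at 20000g for 10 min at 4 °C and kept at -70 °C until assay. Reported as mean ± SEM, with ANOVA then Newman-Keuls.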

Rattus norvegicus [5] = species on record: Rattus norvegicus; assay: Decrease in plasma glucose (mM) of Male Wistar ratsrecieved an equivalent volume of isotonic saline (C control group); summary of the method: as §3
Rattus norvegicus [6] = species on record: Rattus norvegicus; assay: Decrease in plasma insulin (microUnits/mL) in male Wistar rats diabetic treated (DT) group (number of rats = 12) which received compound dissolved in tap water; summary of the method: as §3
Rattus norvegicus [7] = assay: Decrease in weight(g)in male Wistar rats diabetic (D) group (number of rats = 11) where the diabetic state was induced by intravenous administration of streptozocin (STZ) at 60 mg/kg; set-up: dose 60 mg/kg; summary of the method: as §2
Rattus norvegicus [8] = assay: Decrease in plasma insulin (microUnits/mL) in male Wistar rats diabetic (D) group (number of rats = 11) where the diabetic state was induced by intravenous administration of streptozocin (STZ) at 60 mg/kg; set-up: dose 60 mg/kg; summary of the method: as §3
Rattus norvegicus [9] = species on record: Rattus norvegicus; assay: Decrease in plasma triglyceride (mM) of male Wistar rats control treated (CT) group (number of rats = 11) which received compound dissolved in tap water; summary of the method: as §3
Rattus norvegicus [10] = species on record: Rattus norvegicus; assay: Decrease in plasma triglyceride (mM) of Male Wistar ratsrecieved an equivalent volume of isotonic saline (C control group); summary of the method: as §3
Rattus norvegicus [11] = species on record: Rattus norvegicus; assay: Decrease in plasma glucose (mM) of male Wistar rats control treated (CT) group (number of rats = 11) which received compound dissolved in tap water; summary of the method: as §3
Rattus norvegicus [12] = assay: Decrease in food (g/rat/day)in take in male Wistar rats diabetic (D) group (number of rats = 11) where the diabetic state was induced by intravenous administration of streptozocin (STZ) at 60 mg/kg; set-up: dose 60 mg/kg; summary of the method: as §1
Rattus norvegicus [13] = species on record: Rattus norvegicus; assay: Decrease in plasma glucose (mM) in male Wistar rats diabetic treated (DT) group (number of rats = 12) which received compound dissolved in tap water; summary of the method: as §3
Rattus norvegicus [14] = species on record: Rattus norvegicus; assay: Decrease in weight of Male Wistar ratsrecieved an equivalent volume of isotonic saline (C control group); summary of the method: as §2
Rattus norvegicus [15] = species on record: Rattus norvegicus; assay: Decrease in plasma insulin (microUnits/mL) of Male Wistar ratsrecieved an equivalent volume of isotonic saline (C control group); summary of the method: as §3
Rattus norvegicus [16] = species on record: Rattus norvegicus; assay: Decrease in plasma cholesterol (mM) of male Wistar rats control treated (CT) group (number of rats = 11) which received compound dissolved in tap water; summary of the method: as §3
Rattus norvegicus [17] = species on record: Rattus norvegicus; assay: Decrease in plasma cholesterol (mM) of Male Wistar ratsrecieved an equivalent volume of isotonic saline (C control group); summary of the method: as §3
Rattus norvegicus [18] = species on record: Rattus norvegicus; assay: Decrease in food intake of Male Wistar ratsrecieved an equivalent volume of isotonic saline (C control group); summary of the method: as §1
Rattus norvegicus [19] = species on record: Rattus norvegicus; assay: Decrease in plasma cholesterol (mM) in male Wistar rats diabetic treated (DT) group (number of rats = 12) which received compound dissolved in tap water; summary of the method: as §3
Rattus norvegicus [20] = assay: Decrease in plasma glucose (mM)in male Wistar rats diabetic (D) group (number of rats = 11) where the diabetic state was induced by intravenous administration of streptozocin (STZ) at 60 mg/kg; set-up: dose 60 mg/kg; summary of the method: as §3
Rattus norvegicus [21] = assay: Decrease in plasma triglyceride (mM)in male Wistar rats diabetic (D) group (number of rats = 11) where the diabetic state was induced by intravenous administration of streptozocin (STZ) at 60 mg/kg; set-up: dose 60 mg/kg; summary of the method: as §3
Rattus norvegicus [22] = species on record: Rattus norvegicus; assay: Decrease in plasma triglyceride (mM) in male Wistar rats diabetic treated (DT) group (number of rats = 12) which received compound dissolved in tap water; summary of the method: as §3
Rattus norvegicus [23] = species on record: Rattus norvegicus; assay: Decrease in weight of male Wistar rats control treated (CT) group (number of rats = 11) which received compound dissolved in tap water; summary of the method: as §2
Rattus norvegicus [24] = species on record: Rattus norvegicus; assay: Decrease in plasma insulin (microUnits/mL) of male Wistar rats control treated (CT) group (number of rats = 11) which received compound dissolved in tap water; summary of the method: as §3
Rattus norvegicus [25] = assay: Decrease in fluid (mL/rat/day)-intake-in male Wistar rats diabetic (D) group (number of rats = 11) where the diabetic state was induced by intravenous administration of streptozocin (STZ) at 60 mg/kg; set-up: dose 60 mg/kg; summary of the method: as §1
Rattus norvegicus [26] = species on record: Rattus norvegicus; assay: Decrease in food intake of male Wistar rats control treated (CT) group (number of rats = 11) which received compound dissolved in tap water; summary of the method: as §1
Rattus norvegicus [27] = species on record: Rattus norvegicus; assay: Decrease in fluid intake of male Wistar rats control treated (CT) group (number of rats = 11) which received compound dissolved in tap water; summary of the method: as §1
Rattus norvegicus [28] = species on record: Rattus norvegicus; assay: Decrease in fluid intake of Male Wistar ratsrecieved an equivalent volume of isotonic saline (C control group); summary of the method: as §1

In the case of BIS(MALTOLATO)OXOVANADIUM(IV), the Fluid (ml rat-1 day-1) (Rattus norvegicus [1]) is reported as 52, the Food (g rat-1 day-1) (Rattus norvegicus [2]) is reported as 37.9 and the WEIGHT (Rattus norvegicus [3]) is reported as 311 g. For the same substance, the Plasma cholesterol (Rattus norvegicus [4]) was 2.4 mM, the Plasma glucose (Rattus norvegicus [5]) was 4 mM and the Plasma insulin (Rattus norvegicus [6]) was 21.9 uUnits ml-1. It also gave a WEIGHT (Rattus norvegicus [7]) of 349 g, a Plasma insulin (Rattus norvegicus [8]) of 22 uUnits ml-1 and a Plasma triglyceride (Rattus norvegicus [9]) of 2.1 mM. For the same substance, the Plasma triglyceride (Rattus norvegicus [10]) was 1.8 mM, the Plasma glucose (Rattus norvegicus [11]) was 4.1 mM and the Food (g rat-1 day-1) (Rattus norvegicus [12]) was 63.5. It also gave a Plasma glucose (Rattus norvegicus [13]) of 7 mM, a WEIGHT (Rattus norvegicus [14]) of 404 g and a Plasma insulin (Rattus norvegicus [15]) of 35.6 uUnits ml-1. For the same substance, the Plasma cholesterol (Rattus norvegicus [16]) was 1.7 mM, the Plasma cholesterol (Rattus norvegicus [17]) was 1.4 mM and the Food (g rat-1 day-1) (Rattus norvegicus [18]) was 28.3. The Plasma cholesterol (Rattus norvegicus [19]) was 1.6 mM, the Plasma glucose (Rattus norvegicus [20]) was 13.9 mM and the Plasma triglyceride (Rattus norvegicus [21]) was 2.7 mM. The Plasma triglyceride (Rattus norvegicus [22]) was 1.9 mM, the WEIGHT (Rattus norvegicus [23]) was 391 g and the Plasma insulin (Rattus norvegicus [24]) was 21.6 uUnits ml-1. It also gave a Fluid (ml rat-1 day-1) (Rattus norvegicus [25]) of 264, a Food (g rat-1 day-1) (Rattus norvegicus [26]) of 28.8 and a Fluid (ml rat-1 day-1) (Rattus norvegicus [27]) of 43. It also gave a Fluid (ml rat-1 day-1) (Rattus norvegicus [28]) of 59.
